Measurements as given in ChEMBL document CHEMBL1156797, “Synthesis and antiplasmodial activity of new indolone N-oxide derivatives” (J Med Chem, 2010).

Assays:
Plasmodium falciparum [1] = test: Antimalarial activity against Plasmodium falciparum K1 assessed as [3H]hypoxanthine incorporation by scintillation counting; type: functional, organism-based
[2] = Cytotoxicity against human MCF7 cells after 48 hrs by MTT assay; type: cell-based
Plasmodium falciparum [3] = test: Antimalarial activity against chloroquine-resistant Plasmodium falciparum FcB1 assessed as [3H]hypoxanthine incorporation after 48 hrs by beta-counter; type: functional, organism-based; details: FcB1/Columbia
Procedure, shortened: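 Primary assay (Toulouse) on FcB1 cultured in RPMI with 25 mM HEPES and 10% human serum, O RBCs. Serial dilutions in triplicate, 2% parasitaemia, 2% haematocrit, 48 h at 37 °C, 5% CO2. [3H]-hypoxanthine added at 24 h, freeze-thaw harvest, β-counting. IC50 by linear regression on the linear segment of the semilog inhibition curve. Three independent repeats.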

Plasmodium falciparum [4] = test: Antimalarial activity against drug-sensitive Plasmodium falciparum 3D7 assessed as [3H]hypoxanthine incorporation by scintillation counting; type: functional, organism-based
Plasmodium falciparum [5] = test: Resistance index, ratio of IC50 for chloroquine-resistant Plasmodium falciparum K1 to IC50 for drug-sensitive Plasmodium falciparum 3D7; type: functional
Plasmodium falciparum [6] = test: Resistance index, ratio of IC50 for chloroquine-resistant Plasmodium falciparum FcB1 to IC50 for drug-sensitive Plasmodium falciparum 3D7; type: functional
[7] = Selectivity index, ratio of CC50 for human MCF7 cells to IC50 for chloroquine-resistant Plasmodium falciparum FcB1; type: functional
Procedure, shortened: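 XTT 0.5 mg/mL added for 180 min, formazan read at 450 nm, value taken from dose–response curves, two experiments in triplicate. This CC50 is divided by the FcB1 IC50 to give the index.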

[8] = Cytotoxicity against human KB cells after 72 hrs by alamar blue assay; type: cell-based
Procedure, shortened: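 KB cells were seeded at 4×10^4 cells/mL in RPMI 1640 with 10% heat-inactivated FCS and left 24 h at 37 °C, 5% CO2. A dilution series was added in triplicate for 72 h, then AlamarBlue for 2–4 h. Fluorescence was read at ex 530/em 585 nm, with podophyllotoxin as positive control and values from curve fitting.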

Row | SMILES | IC50 (Plasmodium falciparum [1]) [nM] | CC50 at 48 h [2] [nM] | IC50 (Plasmodium falciparum [3]) [nM] | IC50 (Plasmodium falciparum [4]) [nM] | Ratio IC50 (Plasmodium falciparum [5]) | Ratio IC50 (Plasmodium falciparum [6]) | Ratio CC50/IC50 [7] | CC50 at 72 h [8] [nM]
1 | O=C1C(c2ccc(Oc3ccccc3)cc2)=[N+]([O-])c2ccccc21 | 60 | 11100 | 264 | 148 | 0.4 | 1.8 | 42 | –
2 | COc1ccc2c(c1)C(=O)C(c1ccccc1)=[N+]2[O-] | – | 13400 | 184 | – | – | – | 73 | –
3 | O=C1C(c2ccc(C(F)(F)F)cc2)=[N+]([O-])c2ccccc21 | – | 34300 | 1170 | – | – | – | 29 | –
4 | CCCC1=[N+]([O-])c2ccccc2C1=O | – | 26400 | 12200 | – | – | – | 2 | –
5 | O=C1C(c2ccc(Oc3ccccc3)cc2)=[N+]([O-])c2cc3c(cc21)OCO3 | 138 | 12200 | 165 | 285 | 0.5 | 0.6 | 74 | –
6 | O=C1C(c2ccc(CO)cc2)=[N+]([O-])c2ccccc21 | – | 39500 | 3950 | – | – | – | 10 | –
7 | COc1ccc2c(c1)[N+]([O-])=C(c1ccc(Cl)cc1)C2=O | – | 10400 | 150 | – | – | – | 69 | –
8 | CCN(CC)c1ccc(C2=[N+]([O-])c3ccc(OC)cc3C2=O)cc1 | – | 17600 | 131 | – | – | – | 134 | –
9 | O=C1C(c2ccc(Oc3ccccc3)cc2)=[N+]([O-])c2cc(OCc3ccccc3)ccc21 | – | 2200 | 665 | – | – | – | 3.2 | –
10 | COc1ccc2c(c1)C(=O)C(c1ccc(-c3ccc(Cl)cc3)cc1)=[N+]2[O-] | – | 12100 | 630 | – | – | – | 19 | –
11 | COC(=O)c1ccc2c(c1)[N+]([O-])=C(c1ccc(OC)cc1)C2=O | – | 40200 | 206 | – | – | – | 194.9 | –
12 | O=C1C(c2ccccc2)=[N+]([O-])c2cc3c(cc21)OCO3 | – | – | 12700 | – | – | – | – | –
13 | O=C1C(c2ccc(Cl)c(Cl)c2)=[N+]([O-])c2cc3c(cc21)OCO3 | – | 7400 | 195 | – | – | – | 38.1 | –
14 | COc1ccc(C2=[N+]([O-])c3cc(Cl)ccc3C2=O)cc1 | – | 22200 | 191 | – | – | – | 116.5 | –
15 | COc1ccc(C2=[N+]([O-])c3cc(C)ccc3C2=O)cc1 | – | 14900 | 198 | – | – | – | 75 | –
16 | COc1ccc(C2=[N+]([O-])c3ccc(OC)cc3C2=O)c(C)c1 | – | 300 | 1040 | – | – | – | 0.3 | –
17 | COc1ccc2c(c1)C(=O)C(c1ccsc1)=[N+]2[O-] | – | 12300 | 270 | – | – | – | 45.5 | –
18 | COc1ccc2c(c1)C(=O)C(c1ccc(OC)c(C)c1)=[N+]2[O-] | – | > 33600 | 44 | – | – | – | >764 | –
19 | COc1ccc2c(c1)C(=O)C(c1ccc(C(C)(C)C)cc1)=[N+]2[O-] | – | 11000 | 204 | – | – | – | 53.9 | –
20 | COc1ccc2cc(C3=[N+]([O-])c4cc(OCc5ccccc5)ccc4C3=O)ccc2c1 | – | – | 730 | – | – | – | – | –
21 | O=C1C(c2ccc(Cl)c(C(F)(F)F)c2)=[N+]([O-])c2ccccc21 | – | 2000 | 1040 | – | – | – | 1.9 | –
22 | Cc1ccc(C2=[N+]([O-])c3ccccc3C2=O)cc1 | – | 15000 | 1770 | – | – | – | 8.5 | –
23 | COc1ccc2c(c1)C(=O)C(c1cc(OC)c3ccccc3c1)=[N+]2[O-] | – | 14400 | 135 | – | – | – | 107 | –
24 | COc1ccc2c(c1)C(=O)C(c1ccc(Cl)c(Cl)c1)=[N+]2[O-] | – | 8100 | 100 | – | – | – | 81 | –

Row | SMILES | IC50 (Plasmodium falciparum [1]) [nM] | CC50 at 48 h [2] [nM] | IC50 (Plasmodium falciparum [3]) [nM] | IC50 (Plasmodium falciparum [4]) [nM] | Ratio IC50 (Plasmodium falciparum [5]) | Ratio IC50 (Plasmodium falciparum [6]) | Ratio CC50/IC50 [7] | CC50 at 72 h [8] [nM]
25 | CCC1=[N+]([O-])c2cc3c(cc2C1=O)OCO3 | – | 59000 | 3560 | – | – | – | 16 | –
26 | COc1ccc(C2=[N+]([O-])c3cc(OC)ccc3C2=O)cc1 | – | 8800 | 106 | – | – | – | 83.3 | –
27 | O=C1C(c2ccc([N+](=O)[O-])cc2)=[N+]([O-])c2ccccc21 | – | 2800 | 56 | – | – | – | – | –
28 | COc1cc2c(cc1OC)[N+]([O-])=C(c1ccc(C)cc1)C2=O | – | – | 265 | – | – | – | – | –
29 | O=C1C(c2ccc(F)cc2)=[N+]([O-])c2ccccc21 | – | 8700 | 120 | – | – | – | 72.5 | –
30 | O=C1C(c2ccc(Cl)cc2)=[N+]([O-])c2ccccc21 | – | 17800 | 272 | – | – | – | 66 | –
31 | O=C1C(c2ccc(Cl)cc2)=[N+]([O-])c2cc(C(F)(F)F)ccc21 | – | 3100 | 186 | – | – | – | 16.5 | –
32 | O=C1C(c2ccc(F)cc2)=[N+]([O-])c2cc3c(cc21)OCO3 | – | – | 1710 | – | – | – | – | –
33 | COc1ccc2c(c1)C(=O)C(c1ccc(NC(C)=O)cc1)=[N+]2[O-] | – | 7400 | 400 | – | – | – | 18.5 | –
34 | CCc1ccc(C2=[N+]([O-])c3ccccc3C2=O)cc1 | – | > 39800 | 2750 | – | – | – | >14 | –
35 | COc1ccc2c(c1)C(=O)C(c1ccc(N)cc1)=[N+]2[O-] | – | 12700 | 24 | – | – | – | 528 | –
36 | COc1ccc2c(c1)C(=O)C(c1ccc(OC(F)(F)F)cc1)=[N+]2[O-] | 81 | 8300 | 20 | 30 | 2.7 | 0.7 | 415 | 11000
37 | COc1ccc(C2=[N+]([O-])c3cc(OC(F)(F)F)ccc3C2=O)cc1 | 112 | 11700 | 133 | 21 | 5.3 | 6.3 | 88.1 | 16000
38 | COc1ccc2c(c1)C(=O)C(c1ccc(Cl)cc1Cl)=[N+]2[O-] | – | > 31000 | 227 | – | – | – | >136 | –
39 | COc1ccc2c(c1)C(=O)C(c1ccccc1Cl)=[N+]2[O-] | – | – | 1130 | – | – | – | – | –
40 | COc1ccc(C2=[N+]([O-])c3cc(C(F)(F)F)ccc3C2=O)cc1 | – | 7900 | 135 | – | – | – | 58.8 | –
41 | COc1ccc(C2=[N+]([O-])c3cc([N+](=O)[O-])ccc3C2=O)cc1 | – | 21800 | 345 | – | – | – | 63.2 | –
42 | COc1cc2c(cc1OC)[N+]([O-])=C(c1ccccc1)C2=O | – | – | 1890 | – | – | – | – | –
43 | O=C1C(c2ccsc2)=[N+]([O-])c2cc(Cl)ccc21 | – | 4900 | 130 | – | – | – | 38 | –
44 | COc1ccc2c(c1)C(=O)C(c1ccc(Cl)c(C)c1)=[N+]2[O-] | – | 10300 | 3 | – | – | – | 3425 | –
45 | CC(C)CC1=[N+]([O-])c2ccccc2C1=O | – | 43100 | > 4500 | – | – | – | <9 | –
46 | COc1ccc2c(c1)C(=O)C(c1ccc(C(C)=O)cc1)=[N+]2[O-] | – | 40200 | 256 | – | – | – | – | –
47 | COc1ccc2cc(C3=[N+]([O-])c4cc5c(cc4C3=O)OCO5)ccc2c1 | – | 25600 | – | – | – | – | – | –
